{
  "source": "paper PMC4834131",
  "about": "(CPT: Pharmacometrics & Systems Pharmacology, 2016)",
  "key": {"[1]": {"experiment": "Estimation of solubility Cs by fitting PBPK model to total lung concentrations", "assay_type": "in vivo", "conditions": "rat, inhaled, 11.3 nmol/kg", "outline": "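Fit of the whole-body PBPK model with lung disposition to total lung concentrations in rats after nose-only inhalation (lung deposited dose 11.3 nmol/kg). Fitting used nonlinear least squares (Levenberg–Marquardt). The starting value came from an exhaustive sum-of-squares search over a broad range, then 300 candidates within ±200 nM of the best solution. Particle dissolution followed the Nernst–Brunner equation; all other inputs were fixed.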"}, "[2]": {"experiment": "Fraction unbound in plasma", "assay_type": "in vitro ADME"}, "logD7.4": {"experiment": "logD7.4", "assay_type": "physicochemical", "conditions": "pH 7.4"}, "glucocorticoid receptor": {"biological_target": "T1, glucocorticoid receptor (Rattus norvegicus, UniProt P06536)", "T1 sequence (P06536 1-795)": "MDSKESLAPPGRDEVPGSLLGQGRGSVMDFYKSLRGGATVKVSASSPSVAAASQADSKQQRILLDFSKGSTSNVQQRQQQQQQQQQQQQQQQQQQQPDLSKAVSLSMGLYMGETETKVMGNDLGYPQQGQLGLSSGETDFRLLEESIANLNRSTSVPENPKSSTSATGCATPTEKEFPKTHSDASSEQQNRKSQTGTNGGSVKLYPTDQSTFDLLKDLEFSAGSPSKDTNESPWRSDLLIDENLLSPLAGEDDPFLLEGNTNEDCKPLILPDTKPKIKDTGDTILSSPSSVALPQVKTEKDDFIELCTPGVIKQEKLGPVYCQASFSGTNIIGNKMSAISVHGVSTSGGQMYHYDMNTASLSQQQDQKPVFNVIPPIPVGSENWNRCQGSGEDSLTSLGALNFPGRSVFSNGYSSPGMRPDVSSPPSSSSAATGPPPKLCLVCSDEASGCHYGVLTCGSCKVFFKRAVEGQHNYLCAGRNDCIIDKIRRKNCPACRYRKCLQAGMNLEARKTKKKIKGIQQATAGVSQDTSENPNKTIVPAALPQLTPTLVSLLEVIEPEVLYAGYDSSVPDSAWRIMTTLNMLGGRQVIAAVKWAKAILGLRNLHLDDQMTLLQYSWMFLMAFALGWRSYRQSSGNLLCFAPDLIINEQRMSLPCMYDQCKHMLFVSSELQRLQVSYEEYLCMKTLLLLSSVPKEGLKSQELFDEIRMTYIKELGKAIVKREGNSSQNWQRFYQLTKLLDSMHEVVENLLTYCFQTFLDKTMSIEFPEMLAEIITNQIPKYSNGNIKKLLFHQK", "experiment": "In vivo glucocorticoid receptor occupancy study", "conditions": "iv, read-out: Observed receptor occupancy"}, "[3]": {"experiment": "Unbound lung volume of distribution", "assay_type": "in vitro ADME"}, "[4]": {"experiment": "PK study after i.v. administration in rats", "assay_type": "in vivo", "conditions": "rat, plasma, iv, 90 nmol/kg"}, "[5]": {"experiment": "In vitro apparent permeability across CaCo2-monolayers", "assay_type": "in vitro ADME", "conditions": "human, Caco-2"}},
  "data": [
    {"compound": "CCC(=O)O[C@]1(C(=O)SCF)[C@H](C)C[C@H]2[C@@H]3C[C@H](F)C4=CC(=O)C=C[C@]4(C)[C@@]3(F)[C@@H](O)C[C@@]21C", "note": "[fluticasone propionate]", "values": [
      {"measurement": "solubility", "setting": "[1]", "value": 4.53, "unit": "µM"},
      {"measurement": "fraction unbound", "setting": "[2]", "value": 0.016},
      {"measurement": "logD", "setting": "logD7.4", "value": 4.2},
      {"measurement": "receptor occupancy at 0.02 µmol/kg", "setting": "glucocorticoid receptor", "value": "27 ± 9.7", "unit": "%"},
      {"measurement": "receptor occupancy at 0.75 µmol/kg", "setting": "glucocorticoid receptor", "value": "100 ± 3.5", "unit": "%"},
      {"measurement": "Vu,lung (unbound lung volume of distribution)", "setting": "[3]", "value": 213.4, "unit": "mL/g lung tissue"},
      {"measurement": "clearance", "setting": "[4]; CLP (plasma clearance)", "value": 182, "unit": "mL/min/kg"},
      {"measurement": "Vd", "setting": "[4]; Vdss (volume of distribution at steady state)", "value": 12.5, "unit": "L/kg"},
      {"measurement": "Papp", "setting": "[5]", "value": 46.9, "unit": "×10⁻⁶ cm/s"}
    ]}
  ]
}
